Here are results for one compound from ChEMBL document CHEMBL6134796, “Development and Evaluation of Indole-Based Phospholipase D Inhibitors for Lung Cancer Immunotherapy” (J Med Chem, 2025).

In general, IC50 refers to the midpoint of a concentration-inhibition curve.

Molecules are shown by their SMILES. Active and inactive are the calls of the source. The calls are words filed in the database; no cut-off is given here.

Data set [1] has as its target T1, Phospholipase D1 (Homo sapiens) (UniProt Q13393).
T1 sequence (whole entry): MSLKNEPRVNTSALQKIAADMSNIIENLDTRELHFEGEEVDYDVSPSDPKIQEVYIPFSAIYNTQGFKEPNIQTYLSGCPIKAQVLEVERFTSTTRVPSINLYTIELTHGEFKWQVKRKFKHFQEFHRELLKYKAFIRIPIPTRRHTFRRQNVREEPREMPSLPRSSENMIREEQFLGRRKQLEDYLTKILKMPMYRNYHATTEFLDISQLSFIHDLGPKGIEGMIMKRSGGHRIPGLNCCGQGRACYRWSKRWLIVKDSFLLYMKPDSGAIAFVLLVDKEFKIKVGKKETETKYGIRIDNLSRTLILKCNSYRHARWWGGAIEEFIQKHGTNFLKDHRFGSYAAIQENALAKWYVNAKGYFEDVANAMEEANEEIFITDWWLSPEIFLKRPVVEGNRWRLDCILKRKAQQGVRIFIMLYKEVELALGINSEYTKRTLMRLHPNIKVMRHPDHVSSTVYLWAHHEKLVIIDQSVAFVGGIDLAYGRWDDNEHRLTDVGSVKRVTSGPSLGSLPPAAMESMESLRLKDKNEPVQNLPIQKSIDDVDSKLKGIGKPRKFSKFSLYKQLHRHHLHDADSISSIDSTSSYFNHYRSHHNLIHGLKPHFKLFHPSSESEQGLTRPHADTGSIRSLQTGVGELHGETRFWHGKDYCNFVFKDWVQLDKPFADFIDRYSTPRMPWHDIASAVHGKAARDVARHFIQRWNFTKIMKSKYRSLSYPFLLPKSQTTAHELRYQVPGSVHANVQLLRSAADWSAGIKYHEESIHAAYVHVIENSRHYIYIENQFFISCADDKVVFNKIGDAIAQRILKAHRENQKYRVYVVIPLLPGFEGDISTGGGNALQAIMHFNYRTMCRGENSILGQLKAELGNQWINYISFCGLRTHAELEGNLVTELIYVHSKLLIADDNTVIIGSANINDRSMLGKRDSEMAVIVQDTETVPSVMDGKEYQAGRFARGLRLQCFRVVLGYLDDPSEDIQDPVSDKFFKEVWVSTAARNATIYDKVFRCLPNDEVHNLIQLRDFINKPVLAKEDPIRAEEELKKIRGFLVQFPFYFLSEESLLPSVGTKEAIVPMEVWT
Nature of the data set: Binding affinity to PLD1 in human A549 cells assessed as protection against pronase E-mediated proteolysis at 2 to 20 uM incubated for 1 hr by DARTS assay. Particulars: dose 2-20 µM. Format: cell-based. In a few lines: (§1)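 A549 lysates made in buffer with protease and phosphatase inhibitors. Lysates were incubated with compound for 1 h at room temperature, then digested with Pronase for 10 min at RT. Digestion was quenched in SDS loading buffer by boiling 5 min. PLD1 and β-tubulin were detected by immunoblot.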

Data set [2] deals with A549. Nature of the data set: Downregulation of CD24 expression in human A549 cells by flow cytometry analysis. It counts as functional, cell-based. In a few lines: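 A549 cells treated with compound. Surface "don't eat-me" and "eat-me" markers measured by flow cytometry.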
Background: A flow cytometer gives signals particle by particle.

The next data set concerns NCI-H460. Kind of data set: Cytotoxicity against human NCI-H460 cells assessed as inhibition of cell growth incubated for 48 hrs by WST-1 assay. It counts as functional, cell-based. The conditions noted are these: NCI-H460, 48 h. The method, boiled down:
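WST-1 viability assay. Cells seeded at 5 × 10^3 per well and incubated 24 h at 37 °C, then exposed to drug for 48 h. Absorbance read at 450 nm, in triplicate. IC50 taken as the concentration giving 50% growth inhibition versus control.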
On the technique in general: Formazan colour is commonly taken as a measure of viable cells.

In data set [3] the test system is Lewis lung carcinoma cell line. Kind of data set: Antitumor activity against mouse Lewis lung carcinoma cell line allografted in male C57BL/6 mouse model assessed as reduction in […] expression at 10 mg/kg, po measured every other day for 3 weeks by IHC analysis.
Data set [4] is described as follows: Metabolic stability in human plasma assessed as parent compound remaining at 10 uM measured after 120 mins. The conditions noted are these: read-out: Stability. Format: ADME, cell-free. The method, boiled down: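 Citrated human plasma spiked to final 10 μM, incubated at 37 °C for 0, 30 and 120 min; quenched with acetonitrile containing internal standard, vortexed, centrifuged at 4 °C; parent remaining quantified by LC-MS/MS in MRM mode on C18 column, formic acid water/acetonitrile gradient.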

For data set [5], the target named is Tubulin beta (Homo sapiens) (UniProt P68371+Q9H4B7+Q13509+P04350+Q3ZCM7+P07437+Q13885+Q9BVA1+Q9BUF5+A6NNZ2). Kind of data set: Binding affinity to beta-tubulin in human A549 cells assessed as protection against pronase E-mediated proteolysis at 2 to 20 uM incubated for 1 hr by DARTS assay. Format: cell-based. The conditions noted are these: dose 2-20 µM. In a few lines: as §1

Data set [6] deals with A549. Kind of data set: Induction of apoptosis in human A549 cells by annexin V and PI staining based flow cytometry analysis. It counts as functional, cell-based.
The subject of data set [7] is A549. Kind of data set: Induction of apoptosis in human A549 cells increase in caspase-3 level. Format: functional, cell-based. In a few lines: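 Cells plated at about 40% density and treated at 10 μM for 48 h, with Ac-DEVD-CHO as the caspase-3 inhibitor control. Incubated with 1 μM NucView 488 caspase-3 substrate in PBS for 30 min at room temperature. Stained with 1 μM Hoechst 33342 and fluorescence quantified on a plate reader.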

Take `O=C(CCc1c[nH]c2ccccc12)Nc1cc(C(F)(F)F)cc(C(F)(F)F)c1`: the result (in data set [1]; with A549 [2]; in data set [3]; in the data set on A549 [6]; in the data set with A549 [7]) was Active. The IC50 in the data set with NCI-H460 amounted to 24.9 µM. For the same compound, the remaining at 2 h, 10 µM in data set [4] stood at 94.6%. The result in data set [5] was inactive.
